Reference: ChEMBL document CHEMBL1135421, “2-(Anilinomethyl)imidazolines as alpha1 adrenergic receptor agonists: the discovery of alpha1a subtype selective 2'-alkylsulfonyl-substituted analogues” (J Med Chem, 2002)
pEC50, pKi: −log10 of the molar value. Where “and” joins values, the source holds several entries; their conditions need not be identical. Equal entries are not always repeated.

Legend:
[1] = biological target: T1, Alpha-2A adrenergic receptor (Homo sapiens, UniProt P08913); experiment: Affinity to human Alpha-2A adrenergic receptor determined by radioligand binding techniques from chinese hamster ovary (CHO) cells; type: cell-based
T1 sequence (P08913 whole entry): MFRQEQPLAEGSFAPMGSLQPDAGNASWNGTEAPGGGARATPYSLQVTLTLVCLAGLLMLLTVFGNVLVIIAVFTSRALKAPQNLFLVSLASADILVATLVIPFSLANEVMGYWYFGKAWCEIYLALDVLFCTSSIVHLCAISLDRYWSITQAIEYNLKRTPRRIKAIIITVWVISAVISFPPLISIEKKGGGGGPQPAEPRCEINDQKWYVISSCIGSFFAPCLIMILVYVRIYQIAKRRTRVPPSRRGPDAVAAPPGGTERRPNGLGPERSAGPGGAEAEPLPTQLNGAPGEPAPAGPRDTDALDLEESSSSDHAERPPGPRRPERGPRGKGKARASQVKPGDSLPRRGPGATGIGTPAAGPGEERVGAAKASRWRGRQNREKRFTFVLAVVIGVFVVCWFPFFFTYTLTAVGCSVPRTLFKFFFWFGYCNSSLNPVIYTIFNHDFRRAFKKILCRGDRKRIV

[2] = biological target: T2, Alpha-2C adrenergic receptor (Homo sapiens) (UniProt P18825); experiment: Efficacy as percentage of the maximal effect observed for nonselective agonist UK-14304 in CHO cells expressing human Alpha-2C adrenergic receptor; type: functional, cell-based
T2 sequence (whole entry): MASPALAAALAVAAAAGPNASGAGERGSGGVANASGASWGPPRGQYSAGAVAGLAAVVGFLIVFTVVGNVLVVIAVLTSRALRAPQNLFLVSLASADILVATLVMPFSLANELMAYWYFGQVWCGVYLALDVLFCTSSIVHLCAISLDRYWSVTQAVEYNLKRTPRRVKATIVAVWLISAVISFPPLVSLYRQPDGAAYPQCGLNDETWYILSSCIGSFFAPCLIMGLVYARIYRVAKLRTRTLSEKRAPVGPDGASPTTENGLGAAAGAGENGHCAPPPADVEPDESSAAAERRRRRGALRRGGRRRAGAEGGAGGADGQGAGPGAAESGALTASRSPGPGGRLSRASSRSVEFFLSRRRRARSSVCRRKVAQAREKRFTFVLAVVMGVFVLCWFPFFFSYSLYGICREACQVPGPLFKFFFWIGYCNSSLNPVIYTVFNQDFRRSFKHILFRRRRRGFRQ

[3] = biological target: T3, Alpha-1D adrenergic receptor (Homo sapiens, UniProt P25100); experiment: Affinity to human Alpha-1D adrenergic receptor determined by radioligand binding techniques from rat-1 fibroblasts membranes
T3 sequence (P25100 whole entry): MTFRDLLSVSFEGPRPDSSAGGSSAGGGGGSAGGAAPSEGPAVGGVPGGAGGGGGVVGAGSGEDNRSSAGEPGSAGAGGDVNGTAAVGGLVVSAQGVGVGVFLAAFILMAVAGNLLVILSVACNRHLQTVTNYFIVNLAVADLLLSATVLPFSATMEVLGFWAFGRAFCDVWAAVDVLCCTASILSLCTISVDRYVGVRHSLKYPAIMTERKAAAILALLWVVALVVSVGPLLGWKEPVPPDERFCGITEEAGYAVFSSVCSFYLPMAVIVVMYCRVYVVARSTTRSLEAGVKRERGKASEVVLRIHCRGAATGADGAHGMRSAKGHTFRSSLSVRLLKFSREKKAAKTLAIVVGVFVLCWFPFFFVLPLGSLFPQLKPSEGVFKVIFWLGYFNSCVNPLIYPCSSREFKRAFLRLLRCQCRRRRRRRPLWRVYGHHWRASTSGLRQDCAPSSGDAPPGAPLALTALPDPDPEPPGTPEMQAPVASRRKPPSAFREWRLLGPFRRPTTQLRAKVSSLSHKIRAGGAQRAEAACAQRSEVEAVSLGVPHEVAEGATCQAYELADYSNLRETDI

[4] = biological target: T4, Alpha-1A adrenergic receptor (Homo sapiens, UniProt P35348); experiment: Affinity to Alpha-1 adrenergic receptor determined by radioligand binding techniques from rat-1 fibroblasts membranes
T4 sequence (P35348 whole entry): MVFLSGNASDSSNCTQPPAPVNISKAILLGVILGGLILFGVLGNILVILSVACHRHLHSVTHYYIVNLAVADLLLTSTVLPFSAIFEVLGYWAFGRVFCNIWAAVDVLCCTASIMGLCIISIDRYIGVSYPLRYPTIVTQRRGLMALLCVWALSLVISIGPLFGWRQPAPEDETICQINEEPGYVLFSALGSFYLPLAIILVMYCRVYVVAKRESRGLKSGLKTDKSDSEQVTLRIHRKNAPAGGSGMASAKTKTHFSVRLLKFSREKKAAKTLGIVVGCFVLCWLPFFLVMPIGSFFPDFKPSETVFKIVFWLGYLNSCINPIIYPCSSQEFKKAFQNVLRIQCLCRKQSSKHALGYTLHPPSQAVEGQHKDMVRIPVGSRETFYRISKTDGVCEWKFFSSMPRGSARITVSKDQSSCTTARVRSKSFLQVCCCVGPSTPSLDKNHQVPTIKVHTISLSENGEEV

[5] = biological target: T1, Alpha-2A adrenergic receptor; experiment: Agonist potency at Alpha-2A stably expressed in CHO cells.; type: functional, cell-based
[6] = biological target: T5, Alpha-2C adrenergic receptor (Homo sapiens, UniProt P18825); experiment: Agonist potency at Alpha-2C adrenergic receptor assayed in CHO cells expressing human Alpha-2C adrenergic receptor; type: functional, cell-based
T5 sequence (P18825 whole entry): T2 sequence (whole entry)

[7] = biological target: T6, Alpha-2A adrenergic receptor (Homo sapiens) (UniProt P08913); experiment: Efficacy as percentage of the maximal effect observed for nonselective agonist UK-14304 in CHO cells expressing human Alpha-2A adrenergic receptor; type: functional, cell-based
T6 sequence (whole entry): T1 sequence (P08913 whole entry)

[8] = biological target: T4, Alpha-1A adrenergic receptor; experiment: Agonist potency at Alpha-1 adrenergic receptor assayed in rat-1 fibroblasts expressing human Alpha-1 adrenergic receptor; type: functional
Method in brief: (§1)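 Rat-1 fibroblasts expressing human α1a/α1b/α1d, grown in DMEM with 10% heat-inactivated FBS and 0.6 mg/mL G418, plated 6000 cells/well and cultured 48 h at 37 °C. Loaded 2 h at 37 °C with Calcium Green (4 μM), 0.2% pluronic acid and 2.5 mM probenecid in HEPES buffer pH 7.4. FLIPR read at room temperature: 10 s baseline, then 50 s after compound. 11-point curves as % of 40 μM phenylephrine response, top concentration typically 5 μM.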

[9] = biological target: T5, Alpha-2C adrenergic receptor; experiment: Affinity to human Alpha-2C adrenergic receptor determined by radioligand binding techniques from chinese hamster ovary (CHO) cells; type: cell-based
[10] = biological target: T7, Alpha-1B adrenergic receptor (Homo sapiens, UniProt P35368); experiment: Agonist potency at Alpha-1B adrenergic receptor expressed in rat-1 fibroblasts; type: functional
T7 sequence (P35368 whole entry): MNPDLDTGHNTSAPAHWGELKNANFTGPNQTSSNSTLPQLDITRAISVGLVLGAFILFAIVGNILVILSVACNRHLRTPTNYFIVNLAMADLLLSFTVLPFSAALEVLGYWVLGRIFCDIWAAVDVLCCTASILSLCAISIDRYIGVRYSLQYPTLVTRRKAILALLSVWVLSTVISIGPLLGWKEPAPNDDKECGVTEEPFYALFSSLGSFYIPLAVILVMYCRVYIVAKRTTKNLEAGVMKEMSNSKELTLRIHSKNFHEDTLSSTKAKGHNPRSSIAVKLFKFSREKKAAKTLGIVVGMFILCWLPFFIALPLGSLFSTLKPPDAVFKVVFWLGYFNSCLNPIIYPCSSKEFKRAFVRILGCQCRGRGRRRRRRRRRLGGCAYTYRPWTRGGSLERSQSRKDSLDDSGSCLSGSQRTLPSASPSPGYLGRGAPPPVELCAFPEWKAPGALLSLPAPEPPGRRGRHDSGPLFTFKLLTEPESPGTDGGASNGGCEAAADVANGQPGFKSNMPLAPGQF

[11] = biological target: T3, Alpha-1D adrenergic receptor; experiment: Agonist potency at Alpha-1D adrenergic receptor assayed in rat-1 fibroblasts expressing human Alpha-1D adrenergic receptor; type: functional; method in brief: as §1
[12] = biological target: T7, Alpha-1B adrenergic receptor; experiment: Affinity to human Alpha-1B adrenergic receptor determined by radioligand binding techniques from rat-1 fibroblasts membranes
[13] = biological target: T8, Alpha-1A adrenergic receptor (Homo sapiens) (UniProt P35348); experiment: Efficacy as % of the maximal effect observed for nonselective agonist phenylephrine in rat-1 fibroblasts expressing human Alpha-1 adrenergic receptor; type: functional; method in brief: as §1
T8 sequence (whole entry): T4 sequence (P35348 whole entry)

[14] = biological target: T9, Alpha-2B adrenergic receptor (Homo sapiens, UniProt P18089); experiment: Affinity to human Alpha-2B adrenergic receptor determined by radioligand binding techniques from chinese hamster ovary (CHO) cells; type: cell-based
T9 sequence (P18089 whole entry): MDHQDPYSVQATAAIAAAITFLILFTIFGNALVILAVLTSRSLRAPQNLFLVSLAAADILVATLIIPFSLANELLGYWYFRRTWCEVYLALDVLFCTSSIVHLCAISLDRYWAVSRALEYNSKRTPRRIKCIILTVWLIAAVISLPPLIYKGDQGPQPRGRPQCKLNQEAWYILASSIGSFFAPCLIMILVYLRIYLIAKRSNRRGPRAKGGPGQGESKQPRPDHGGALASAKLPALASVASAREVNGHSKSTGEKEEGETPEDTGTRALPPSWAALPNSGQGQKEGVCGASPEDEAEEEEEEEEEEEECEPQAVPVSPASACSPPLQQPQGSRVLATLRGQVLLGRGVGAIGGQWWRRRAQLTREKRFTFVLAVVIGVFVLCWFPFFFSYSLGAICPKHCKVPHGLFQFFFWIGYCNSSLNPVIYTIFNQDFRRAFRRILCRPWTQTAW

O=S1(=O)CCCc2cccc(NCC3=NCCN3)c21
pKi [1]: 6.10 | Max [2]: 69% | pKi [3]: < 4.80 | pKi [4]: 6.21 | pEC50 [5]: < 5.00 | pEC50 [6]: 5.20 | Max [7]: 29% | pEC50 [8]: < 4.00 | pKi [9]: 5.57 | pEC50 [10]: < 4.00 | pEC50 [11]: < 4.00 | pKi [12]: 5.67

Cc1cc(C(C)(C)C)c(O)c(C)c1CC1=NCCN1
Max [7]: 88%

COc1ccc(S(C)(=O)=O)c(NCC2=NCCN2)c1
pKi [1]: 5.44 | Max [13]: 102% | Max [2]: 49% | pKi [3]: 5.12 | pKi [4]: 5.79 | pEC50 [5]: < 5.00 and 5.48 | Max [7]: 16% | pEC50 [8]: 7.85 | pKi [9]: < 5.30 | pEC50 [10]: < 4.00 | pEC50 [11]: < 4.00 | pKi [14]: < 5.20 | pKi [12]: 5.34

CS(=O)(=O)Nc1ccc(F)c([C@@H](O)CN)c1 [NS-49]
Max [13]: 109% | Max [2]: 87% | pKi [4]: 5.95 | pEC50 [5]: < 5.00 | pEC50 [6]: 5.70 | Max [7]: 34% | pEC50 [8]: 6.80 | pEC50 [10]: < 4.00 | pEC50 [11]: < 4.00 | pKi [12]: 4.95
